Source: ChEMBL document CHEMBL4715912, “Discovery of a novel series of indolinylpyrimidine-based GPR119 agonists: Elimination of ether-a-go-go-related gene liability using a hydrogen bond acceptor-focused approach” (Bioorg Med Chem, 2021)
Calls of active or inactive are those of the source. No cut-off for these calls is given here.

Assays:
[1] = molecular target: T1, Glucose-dependent insulinotropic receptor (Rattus norvegicus, UniProt Q7TQN8); assay: Agonist activity at rat GPR119 expressed in CHO cells co-expressing cyclic AMP response element incubated for 2 hrs by steady-glo luciferase assay; type: cell-based
T1 sequence (Q7TQN8 whole entry): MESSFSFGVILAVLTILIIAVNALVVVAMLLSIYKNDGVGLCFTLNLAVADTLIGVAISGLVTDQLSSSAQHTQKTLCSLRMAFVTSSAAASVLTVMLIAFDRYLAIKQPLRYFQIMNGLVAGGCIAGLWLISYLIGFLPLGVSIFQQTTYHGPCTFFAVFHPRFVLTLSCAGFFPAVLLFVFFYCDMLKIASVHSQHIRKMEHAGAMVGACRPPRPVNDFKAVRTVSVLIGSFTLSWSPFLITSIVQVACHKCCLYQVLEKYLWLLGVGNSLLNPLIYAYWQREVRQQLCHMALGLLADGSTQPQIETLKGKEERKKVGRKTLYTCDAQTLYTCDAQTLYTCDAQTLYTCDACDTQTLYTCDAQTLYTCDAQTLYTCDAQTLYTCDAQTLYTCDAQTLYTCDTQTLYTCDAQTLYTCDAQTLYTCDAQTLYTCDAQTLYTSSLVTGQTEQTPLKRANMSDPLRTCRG
Outline: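 Rat GPR119-expressing cells, cAMP-induced luciferase read with Steady-Glo after 2 h compound exposure in MEM α/HEPES/BSA buffer. Activity scaled between vehicle and a 10 µM reference agonist; EC50 mean of n = 2.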

[2] = Intrinsic clearance in human liver microsomes at 1 uM measured after 15 to 30 mins in presence of NADPH generating system by LC/MS/MS analysis; type: ADME, Microsome; settings: time 15-30 min, read-out: CLH
Outline: (§1)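 Human or rat liver microsomes at 0.2 mg/mL protein in 50 mM potassium phosphate pH 7.4 with 1 µM compound; reaction started with NADPH-generating system (5 mM MgCl2, 5 mM glucose-6-phosphate, 0.5 mM β-NADP+, 1.5 units/mL G6PDH). Stopped with acetonitrile at 15 and 30 min, parent by LC/MS/MS; rate from concentration–time slope, expressed as µL/min/mg.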

hERG (KCNH2) = hERG (KCNH2) (Homo sapiens, UniProt Q12809); assay: Inhibition of human ERG expressed in CHO cells at 10 uM incubated for 5 mins by patch-clamp assay relative to control; type: cell-based; settings: CHO cells expressing human ERG
Chain of hERG (KCNH2) (Q12809 whole entry): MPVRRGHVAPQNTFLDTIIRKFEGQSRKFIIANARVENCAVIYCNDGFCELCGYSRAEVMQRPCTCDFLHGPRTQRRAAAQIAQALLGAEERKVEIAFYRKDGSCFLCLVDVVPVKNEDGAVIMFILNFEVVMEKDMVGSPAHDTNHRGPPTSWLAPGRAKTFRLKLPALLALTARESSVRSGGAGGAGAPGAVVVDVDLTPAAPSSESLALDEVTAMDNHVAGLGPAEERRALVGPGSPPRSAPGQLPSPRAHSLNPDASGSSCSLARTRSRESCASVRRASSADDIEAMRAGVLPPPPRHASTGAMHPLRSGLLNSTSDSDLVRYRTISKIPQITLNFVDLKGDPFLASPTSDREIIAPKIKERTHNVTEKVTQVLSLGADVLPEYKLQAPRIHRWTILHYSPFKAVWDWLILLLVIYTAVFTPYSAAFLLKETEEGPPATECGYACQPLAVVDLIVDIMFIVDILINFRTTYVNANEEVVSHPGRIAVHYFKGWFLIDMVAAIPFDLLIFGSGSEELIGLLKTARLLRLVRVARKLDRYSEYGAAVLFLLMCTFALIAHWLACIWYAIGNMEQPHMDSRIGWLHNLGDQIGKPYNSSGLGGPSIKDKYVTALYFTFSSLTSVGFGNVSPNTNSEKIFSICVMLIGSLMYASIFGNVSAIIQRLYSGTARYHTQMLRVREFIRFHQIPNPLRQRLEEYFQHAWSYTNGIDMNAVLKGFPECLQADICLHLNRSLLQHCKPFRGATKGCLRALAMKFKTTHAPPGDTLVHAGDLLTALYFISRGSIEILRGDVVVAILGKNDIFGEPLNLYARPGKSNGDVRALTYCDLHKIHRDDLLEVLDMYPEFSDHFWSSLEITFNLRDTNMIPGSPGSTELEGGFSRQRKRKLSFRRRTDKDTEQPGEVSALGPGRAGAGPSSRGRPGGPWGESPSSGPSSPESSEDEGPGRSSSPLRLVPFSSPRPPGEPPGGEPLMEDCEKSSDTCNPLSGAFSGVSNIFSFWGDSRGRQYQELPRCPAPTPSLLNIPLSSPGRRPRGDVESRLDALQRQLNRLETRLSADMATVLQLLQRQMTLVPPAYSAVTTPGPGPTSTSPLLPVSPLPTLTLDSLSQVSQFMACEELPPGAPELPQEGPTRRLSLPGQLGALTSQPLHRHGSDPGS
Outline: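 hERG-expressing CHO cells grown at 32 °C, recorded by population patch clamp after amphotericin B perforation; PBS with Ca/Mg outside, KCl/EGTA/HEPES pH 7.3 inside. Holding −80 mV, step to 40 mV 2 s, then −50 mV 2 s; peak tail current before and after 5 min compound exposure. Percent inhibition = 100 − post/pre × 100; mean ± SD, n = 4.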

[3] = Volume of distribution at steady state in rat at 0.1 mg/kg, iv by LC/MS/MS analysis; type: ADME, organism-based; settings: in vivo, read-out: Vdss
Outline: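 Cassette intravenous dosing at 0.1 mg/kg to non-fasted animals. Plasma taken from blood samples, deproteinized and centrifuged, and compound levels in supernatant quantified by LC/MS/MS.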

[4] = AUC in rat at 1 mg/kg, po by LC/MS/MS analysis; type: ADME, organism-based; design: dose 1 mg/kg; settings: in vivo
Outline: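 Cassette dosing, given by mouth at 1 mg/kg in 0.5% methylcellulose aqueous solution, with intravenous arm at 0.1 mg/kg, to non-fasted animals. Blood collected after dosing, plasma deproteinized and centrifuged, compound measured by LC/MS/MS.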

[5] = Intrinsic clearance in rat liver microsomes at 1 uM measured after 15 to 30 mins in presence of NADPH generating system by LC/MS/MS analysis; type: ADME, Microsome; settings: time 15-30 min, read-out: CLH; outline: as §1
Rattus norvegicus = assay: Antidiabetic activity in N-STZ 1.5 rat assessed as reduction in glucose level at 1 mg/kg, po pre-treated for 60 mins followed by 1.5 g/kg glucose treatment and measured up to 120 mins by OGTT; type: functional, organism-based; settings: time min <=180
Outline: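 Male N-STZ1.5 rats, 25–30 weeks old, fasted overnight, dosed orally with compound or 0.5% methylcellulose vehicle; 60 min later oral glucose load 1.5 g/kg. Tail-vein blood taken pre-dose, at 0, 10, 30, 60 and 120 min; plasma glucose by autoanalyzer, insulin by radioimmunoassay. AUC computed; mean ± SD, n = 6; one-tailed Williams' test.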

EC50 [1]: 120 nM
microsomal CLint at 1 µM [2]: 9 µL/min/mg
Vd [3]: 0.332 L/kg
AUC [4]: 1670 ng·h/mL
microsomal CLint at 1 µM [5]: 1 µL/min/mg
Structure (SMILES): CC(C)c1noc(N2CCC(Oc3cc(N4CCc5cc(N6CCC[C@H](O)C6=O)ccc54)ncn3)CC2)n1
inhibition at 5 min, 10 µM (hERG (KCNH2)): 31%
Activity (Rattus norvegicus): Active
